In the library only some 5.8% were active in any assay of this set; here they are far more common.
T cruzi growth-1: blocks T. cruzi growth in NIH3T3 culture; T. cruzi beta-gal in NIH3T3, GalScreen luminescence, 90 h; inhibition, % at 8.34 µM; 5.9% of 77,000 active;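 active means mean inhibition above about 93%, with at least 55% of replicates each passing it, limit read from the data, passing the limit was not always enough; inconclusive means only one of those two conditions holds; inactive means neither condition holds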
IDH1 mut inh: IDH1 R132H (human) inhibition; 0.18% of 70,000 active; IDH1 R132H reductase, diaphorase/resazurin fluorescence, 60 min; inhibition, % at 10 µM; O75874; in the data active means inhibition above about 34%; inconclusive means no clear call, values can overlap the other calls; inactive means below about 11%;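 further: 0% = DMSO and 100% = no enzyme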
Pf Dd2 inh: inhibitors of Plasmodium falciparum Dd2 growth; P. falciparum Dd2 growth, SYBR Green, 72 h; active compounds read low; activity change, % at 10 µM; 2.3% of 94,000 active; in the data active means activity change below about -80%; inconclusive means no clear call, values can overlap the other calls
KDM4C inh: blocks human GASC-1 (KDM4C) demethylase activity; inhibition, % at 12.5 µM; Q9H3R0; 0.15% of 96,000 active; GST-KDM4C 2-372, H3K9me3 peptide, LANCE TR-FRET;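 active means mean replicate inhibition above about 25%, with at least 55% of replicates also reaching it, limit read from the data, passing the limit was not always enough; inconclusive means only one of those two conditions met; inactive means neither condition met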
Target sequence (Q9H3R0 2-372 limits assumed): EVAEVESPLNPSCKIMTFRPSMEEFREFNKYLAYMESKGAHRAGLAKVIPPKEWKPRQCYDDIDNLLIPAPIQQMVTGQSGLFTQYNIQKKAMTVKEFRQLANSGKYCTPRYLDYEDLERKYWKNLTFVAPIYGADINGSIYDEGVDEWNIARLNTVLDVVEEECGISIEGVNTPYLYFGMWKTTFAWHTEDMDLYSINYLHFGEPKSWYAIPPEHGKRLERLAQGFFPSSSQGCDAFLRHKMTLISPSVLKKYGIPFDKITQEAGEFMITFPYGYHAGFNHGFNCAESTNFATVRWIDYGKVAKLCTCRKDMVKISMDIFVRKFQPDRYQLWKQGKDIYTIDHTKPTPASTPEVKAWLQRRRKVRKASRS
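material = GST-tagged GASC-1 (JMJD2C) catalytic fragment, aa 2-372 | amount = enzyme final amount 10 nM | medium = HEPES buffer, pH 7.5, plus ascorbate | also added = H3K9me3 peptide substrate, Fe(II), 2-oxoglutarate | dosing = single dose | times = 30 min demethylation and 1 h detection at room temperature | detection = LANCE TR-FRET | read-out basis = Fall in 671/618 emission ratio as inhibition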
T cruzi growth-2: blocks T. cruzi growth in NIH3T3 host cells; shares compounds with T cruzi growth-1; T. cruzi beta-gal in NIH3T3, GalScreen luminescence, 90 h; inhibition, % at 8.35 µM; 72% of 5,600 active; AID 651739;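 active means mean replicate inhibition above about 95% and at least 55% of replicates individually reaching it, limit read from the data; inconclusive means only one of the two criteria is met; inactive means neither criterion is met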
T cruzi growth-3: blocks T. cruzi growth in NIH3T3 host cells; shares compounds with T cruzi growth-1; T. cruzi beta-gal in NIH3T3, GalScreen luminescence, 90 h; inhibition, % at 2.09 µM; 21% of 5,600 active;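 active means mean inhibition above about 95%, with at least 55% of replicates also reaching it, limit read from the data; inconclusive means meets just one of the two conditions; inactive means meets neither condition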;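 further: plate controls were neutral control median for no effect and positive control median for full effect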
NIH3T3 tox: NIH/3T3 (mouse) viability loss. shares compounds with T cruzi growth-1. 14% of 5,600 active. NIH/3T3 viability, CellTiter-Glo ATP luminescence, 90 h. cytotoxicity (signal decrease), % at 8.35 µM;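 active means mean signal decrease across replicates above about 35% based on untreated-well scatter, with enough replicates individually passing, limit read from the data; inconclusive means no rule stated though some were filed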;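 further: 0% = median of neutral control wells and 100% = median of positive control wells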
3T3 cytotox 2: cytotoxicity in mouse NIH/3T3 fibroblasts; shares compounds with T cruzi growth-1; NIH/3T3 viability, CellTiter-Glo ATP luminescence, 90 h; inhibition, % at 24.9 µM; 56% of 5,600 active; AID 651744;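 active means mean loss of cell viability signal at or above a set limit, and enough replicates individually reaching it; inconclusive means meets only the mean limit or only the replicate share; inactive means meets neither condition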;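 further: 0% = median of neutral control wells and 100% = median of positive control wells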
* = called active by the depositor; ? = inconclusive; · = not tested or not shown.

SMILES	T cruzi growth-1	IDH1 mut inh	Pf Dd2 inh	KDM4C inh	T cruzi growth-2	T cruzi growth-3	NIH3T3 tox	3T3 cytotox 2
CC(C)C#Cc1ccc([C@@H]2[C@H](CO)N3CCCCN(C(=O)Nc4ccccc4)C[C@@H]23)cc1	82	·	-28	0	·	·	·	·
COC(=O)c1ccccc1NC(=O)C1=C(C)NC(=S)NC1c1ccc(OC2CCCC2)c(OC)c1 (stereo not given)	·	0	·	·	·	·	·	·
CC(C)NC(=O)N(C)C[C@H]1Oc2c(NC(=O)Nc3ccc(C(F)(F)F)cc3)cccc2C(=O)N([C@@H](C)CO)C[C@@H]1C	?	·	-10	0	65	24	27	57*
COc1ccc(S(=O)(=O)N(C)CC(=O)Nc2cc(C(F)(F)F)ccc2Cl)cc1C	·	1	·	·	·	·	·	·
C[C@@H]1CCCCO[C@H](CN(C)S(=O)(=O)c2ccc(Cl)cc2)[C@H](C)CN([C@H](C)CO)C(=O)c2cc(NC(=O)CCC(F)(F)F)ccc2O1	99*	·	-42	0	106*	34	14	30*
CSc1ccccc1NC(=O)CN(C)S(=O)(=O)c1ccc(Cl)cc1	·	0	·	·	·	·	·	·
CC(C)C#Cc1ccc([C@H]2[C@H](C#N)N(C(=O)C3CCC3)[C@H]2CO)cc1	97*	·	-20	-3	108*	31	0	6
C[C@@H]1CN([C@@H](C)CO)C(=O)c2cc(NC(=O)CCC(F)(F)F)ccc2O[C@@H](C)CCCCO[C@H]1CN(C)Cc1ccc(Cl)c(Cl)c1	64	2	-80	2	·	·	·	·
N#Cc1ccccc1CSc1nnc(-c2ccccc2)n1-c1ccccc1	·	0	·	·	·	·	·	·
C[C@H](C(=O)N(C)C[C@@H]1OCc2ccccc2-c2c(n(C)c3ccccc23)C(=O)N([C@@H](C)CO)C[C@H]1C)c1ccccc1	·	·	-67	-1	·	·	·	·
NC(=O)c1c(NC(=O)C(Cc2ccccc2)N2C(=O)c3ccccc3C2=O)sc2c1CCCC2 (stereo not given)	·	0	·	·	·	·	·	·
CC(C)C#Cc1ccc([C@@H]2[C@@H](CO)N3CCCCN(CC4CC4)C[C@@H]23)cc1	?	·	4	0	95*	73	?	106*
COc1ccc(NC(=O)CN(c2cc(Cl)cc(Cl)c2)S(C)(=O)=O)cc1Cl	·	-1	·	·	·	·	·	·
CN(C)C(=O)c1cccc(-c2ccc3c(c2)[C@@H]2[C@@H](CCN2S(=O)(=O)c2cn(C)cn2)[C@H](CO)N3)c1	?	·	29	-2	96*	66	-11	-23
O=C(CSc1ncn[nH]1)c1c[nH]c2ccccc12	·	0	·	·	·	·	·	·
C[C@@H]1CN([C@H](C)CO)S(=O)(=O)c2ccc(/C=C/c3ccccc3)cc2O[C@H]1CN(C)Cc1cncnc1	107*	-2	-67	-3	98*	85	59*	65*
N#C[C@H]1[C@H](c2ccc(-c3ccc(F)cc3)cc2)[C@@H](CO)N1C(=O)Cc1ccccc1	?	·	-9	0	98*	49	40*	96*
CNC[C@@H]1Oc2cc(C#Cc3ccccn3)ccc2S(=O)(=O)N([C@H](C)CO)C[C@H]1C	103*	0	-34	-3	110*	73	-7	-24
CCC(=O)N1C[C@H]2[C@@H](c3ccccc31)[C@@H](CO)N2Cc1ccccc1OC	?	·	-71	2	105*	11	22	13
Cc1ccc(S(=O)(=O)Nc2ccc3c(c2)C(=O)N([C@@H](C)CO)C[C@@H](C)[C@H](CN(C)S(=O)(=O)c2ccc(C)cc2)OCCCC[C@H](C)O3)cc1	?	·	-64	-3	106*	69	6	58*
O=C(NC1CCCC1)N1CCCCN2[C@H](CO)[C@H](c3ccc(-c4ccccc4)cc3)[C@@H]2C1	113*	·	16	2	113*	79	-17	63*
CCn1c(SCC(=O)Nc2c(Cl)cc(Cl)cc2Cl)nnc1-c1ccccc1F	·	-1	·	·	·	·	·	·
CC(C)CC#Cc1ccc2c(c1)O[C@H](CN(C)C(=O)c1ccccc1F)[C@H](C)CN([C@H](C)CO)S2(=O)=O	105*	0	-71	-2	105*	75	?	104*
CCCC#Cc1ccc([C@H]2[C@H](CO)N3CCCCN(S(=O)(=O)c4ccccc4C)C[C@@H]23)cc1	96*	·	-21	-1	86	99*	?	103*
C[C@H](CO)N1C[C@H](C)[C@H](CN(C)Cc2ccc(C(=O)Nc3ccccc3N)cc2)Oc2c(NC(=O)Nc3ccc4c(c3)OCO4)cccc2C1=O	110	0	-79	-1	·	·	·	·
SMILES	T cruzi growth-1	IDH1 mut inh	Pf Dd2 inh	KDM4C inh	T cruzi growth-2	T cruzi growth-3	NIH3T3 tox	3T3 cytotox 2
O=C(c1cccc(F)c1)N1CCCCN2[C@@H](CO)[C@H](c3ccc(-c4ccc(F)cc4)cc3)[C@@H]2C1	105*	·	-4	·	103*	35	33	106*
COC(=O)c1cc(NC(=O)C(C)N(c2ccc(C)cc2)S(C)(=O)=O)ccc1Cl (stereo not given)	·	0	·	·	·	·	·	·
CCCOc1ccc(Oc2nc(NCC)nc(OC)n2)nn1	·	1	·	·	·	·	·	·
C[C@@H]1CCCCO[C@H](CN(C)Cc2ccc(C(F)(F)F)cc2)[C@@H](C)CN([C@H](C)CO)C(=O)c2cc(NC(=O)Nc3ccc(C(F)(F)F)cc3)ccc2O1	99*	1	-66	1	105*	112*	0	-1
C[C@@H]1CN([C@H](C)CO)S(=O)(=O)c2ccc(C#CCN(C)C)cc2O[C@@H]1CN(C)C(=O)c1ccccc1F	18	-3	-29	4	·	·	·	·
O=C(c1cnccn1)N1CC[C@H]2[C@H](CO)Nc3ccc(-c4ccccc4F)cc3[C@H]21	99*	·	-3	-2	96*	24	17	21
COc1cccc(-c2ccc([C@H]3[C@H](CO)N4CCCCN(C(=O)NC(C)C)C[C@@H]34)cc2)c1	108*	·	23	-1	110*	81	37*	31*

Screening results from PubChem BioAssay.
